Assay results collected from several papers.
Protocols differ between the studies behind these lines.
Target: 3-phosphoinositide-dependent protein kinase 1 (PDPK1, Homo sapiens, UniProt O15530)
Sequence (O15530 1-556, as in one of the studies): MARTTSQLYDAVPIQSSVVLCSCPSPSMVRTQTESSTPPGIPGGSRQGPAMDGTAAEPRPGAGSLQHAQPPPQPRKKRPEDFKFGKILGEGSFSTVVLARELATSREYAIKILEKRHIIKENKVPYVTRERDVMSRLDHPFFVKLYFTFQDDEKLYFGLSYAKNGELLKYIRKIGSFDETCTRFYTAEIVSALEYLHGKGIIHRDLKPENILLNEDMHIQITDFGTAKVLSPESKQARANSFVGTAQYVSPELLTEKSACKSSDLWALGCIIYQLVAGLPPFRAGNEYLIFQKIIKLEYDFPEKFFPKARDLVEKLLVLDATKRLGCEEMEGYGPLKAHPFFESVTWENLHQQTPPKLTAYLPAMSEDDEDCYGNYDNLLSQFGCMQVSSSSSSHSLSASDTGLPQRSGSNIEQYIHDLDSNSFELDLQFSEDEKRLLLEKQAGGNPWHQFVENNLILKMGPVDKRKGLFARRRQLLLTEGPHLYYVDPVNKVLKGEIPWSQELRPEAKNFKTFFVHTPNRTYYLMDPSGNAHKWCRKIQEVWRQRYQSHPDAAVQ

Compound	read-out	technique	tested at	remaining binding [%]
CCN(CC)CCNC(=O)c1c(C)[nH]c(/C=C2\C(=O)Nc3ccc(F)cc32)c1C	cell-free assay	competition with immobilised ligand	0.1 µM	100
CNC(=O)Nc1ccc2c(c1)CC[C@@]21OC(=O)N(CC(=O)N(Cc2ccc(F)cc2)[C@@H](C)C(F)(F)F)C1=O	cell-free assay	competition with immobilised ligand	1 µM	88
Cc1cnn2ncc(-c3ccnc(N(C)C)n3)c2c1	binding	–	1 µM	100
Cc1nc(Nc2ncc(C(=O)Nc3c(C)cccc3Cl)s2)cc(N2CCN(CCO)CC2)n1	cell-free assay	competition with immobilised ligand	10 µM	100
C=CC(=O)N1CCC(C(=O)NCC(=O)N2CCN(c3nc(-c4cnc(N)nc4C(F)F)nc(N4CCOCC4)n3)CC2)CC1	binding	competition with immobilised ligand	1 µM	93
COc1ccc2cc(OCC3(C(=O)O)CN(C(=O)c4ccc(F)cc4)C3)ccc2c1	cell-free assay	competition with immobilised ligand	1 µM	100
Cc1ccc(NC(=O)c2ccc(CN3CCN(C)CC3)cc2)cc1Nc1nccc(-c2cccnc2)n1	cell-free assay	competition with immobilised ligand	0.1 µM	100
COc1cnc(Nc2cccc(S(N)(=O)=O)c2)nc1N1CCN(c2ccccc2)C(=O)C1	binding	competition with immobilised ligand	1 µM	100
COc1ccc2c(c1)O[C@H](c1ccc(OC)c(OC)c1)C[C@@H]2NC(=O)C1(c2ccc3c(c2)OC(F)(F)O3)CC1	cell-free assay	competition with immobilised ligand	1 µM	100
C[C@H]1CCN(c2nccc(-c3cnn4ncccc34)n2)C1	binding	–	1 µM	100
CCCCN(CCCC)C(=O)CN1C[C@@H](c2cc(OC)c3c(c2)OCO3)[C@H](C(=O)O)[C@H]1CC(C)(C)CCC	cell-free assay	competition with immobilised ligand	1 µM	77.3
C[C@@H]1CN(c2ccc3ncc(-c4ccc5[nH]nc(C6CC6)c5c4)n3n2)C[C@H](C)O1	binding	competition with immobilised ligand	50 nM	100
CN(c1nccc(-c2cnn3ncccc23)n1)C1CC1	binding	–	1 µM	100
O=C(Nc1cccnn1)N1CC(C/C=C/c2cncc(Oc3ccc(C(F)(F)F)cn3)n2)C1	cell-free assay	competition with immobilised ligand	1 µM	97
c1cncc(-c2cccc(Nc3nccc(NC4CCCCC4)n3)c2)c1	binding	competition with immobilised ligand	10 µM	100
Cc1c(-c2ccccc2)oc2c(C(=O)OCCN3CCCCC3)cccc2c1=O	cell-free assay	competition with immobilised ligand	0.1 µM	100
N[C@H]1CCN(c2nccc(-c3cnn4ncccc34)n2)C1	binding	–	1 µM	97

Compound	read-out	technique	tested at	remaining binding [%]
CNC(=O)c1cc(Oc2ccc(NC(=O)Nc3ccc(Cl)c(C(F)(F)F)c3)cc2)ccn1	cell-free assay	competition with immobilised ligand	10 µM	85
CC(C)(C)c1ccc(-c2nc(CBr)nn2-c2cccc(O)c2)cc1	cell-free assay	competition with immobilised ligand	10 µM	89
O=C(NCCCN1CCOCC1)c1ccc(Nc2nccc(-c3cc4ccccc4s3)n2)cc1	binding	competition with immobilised ligand	1 µM	99
Cc1nc(Cc2cccc(C(F)(F)F)c2)sc1-c1ccc(C(N)=O)nc1	cell-free assay	competition with immobilised ligand	1 µM	82
CCN(CC)Cc1cc(Nc2ccnc3cc(Cl)ccc23)ccc1O	cell-free assay	competition with immobilised ligand	10 µM	93
O=C(c1ccc(Nc2ncc(Cl)c(-c3ccc(Cl)s3)n2)cc1)N1CCC(N2CCCC2)CC1	binding	competition with immobilised ligand	1 µM	82
CS(=O)(=O)CCNCc1ccc(-c2ccc3ncnc(Nc4ccc(OCc5cccc(F)c5)c(Cl)c4)c3c2)o1	cell-free assay	competition with immobilised ligand	10 µM	100
CNC(=O)[C@@H]1CC[C@@H](n2c(-c3ccc4cnccc4c3)nc3ccc(C(=O)NCc4cccc(C(N)=O)c4)cc32)C1	binding	competition with immobilised ligand	1 µM	51
CCN1CCN(Cc2ccc(C(=O)Nc3ccc(C)c(Oc4ccc5c(c4)CC(=O)N5)c3)cc2C(F)(F)F)CC1	binding	competition with immobilised ligand	1 µM	100
CN(C)c1ncc(F)c(-c2cnn3ncccc23)n1	binding	–	1 µM	99
Cn1cc(Cl)c2c(Oc3c(F)cc(Nc4cc(Cl)nc(N)n4)cc3F)ccnc21	cell-free assay	competition with immobilised ligand	0.1 µM	61
CN1CC[C@H](c2c(O)cc(O)c3c(=O)cc(-c4ccccc4Cl)oc23)[C@H](O)C1	cell-free assay	competition with immobilised ligand	0.1 µM	100
CS(=O)(=O)NCC[C@H](NC(=O)c1cncc2c1cnn2-c1ccc(F)cc1)c1ccnc(S(C)(=O)=O)c1	cell-free assay	competition with immobilised ligand	1 µM	100
CC1CCCN1c1nccc(-c2cnn3ncccc23)n1 (stereo not shown)	binding	–	1 µM	89
O=C(Nc1c[nH]nc1C(=O)NC1CCNCC1)c1cc(F)cc(F)c1	binding	competition with immobilised ligand	1 µM	90
CN(C)c1nccc(-c2cnc3ncccn23)n1	binding	–	1 µM	100
O=C(c1ccc(Nc2nccc(-c3cc4ccccc4s3)n2)cc1)N1CCC(N2CCCC2)CC1	binding	competition with immobilised ligand	1 µM	100
